Measurements: ChEMBL document CHEMBL1125815, “2-Phenyl-3H-imidazo[4,5-b]pyridine-3-acetamides as non-benzodiazepine anticonvulsants and anxiolytics” (J Med Chem, 1991)

Tests used:
[1] = target: GABA-A receptor; anion channel; assay: Displacement of [3H]flunitrazepam from GABA-A benzodiazepine receptor of rat cerebral cortex membrane; format: tissue-based
Summary of the method: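 Rat cerebral cortex P2+P3 membranes (fresh tissue, two freeze-thaw-wash cycles to remove endogenous GABA), 0.4 mg protein. Incubated with 1 nM [3H]flunitrazepam and six concentrations (1 × 10^-5 – 1 × 10^-10 M) for 30 min at 4 °C. Filtered on GF/b filters and counted. […] IC50 from log-logit regression, mean of replicates.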

Mus musculus [2] = species: Mus musculus; assay: Anticonvulsant activity against pentylenetetrazole-induced clonic seizures in mice; format: functional; conditions: Mus musculus; read-out: ED50
Summary of the method: (§1)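 Female adult ICR mice, groups of eight, given test compound ip (100 mg/kg screen) in 0.5% aqueous methylcellulose or vehicle. Challenged 30 min later with pentyletetrazole 80 mg/kg sc and scored for clonic seizures.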

[3] = target: GABA-A receptor; anion channel; assay: Displacement of [3H]-diazepam from GABA-A benzodiazepine receptor of rat cerebral cortex membrane; format: tissue-based
Summary of the method: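 Membranes skipped the freeze-thaw-wash cycles, so endogenous GABA was retained. Six concentrations (1 × 10^-5 – 1 × 10^-10 M), 30 min at 4 °C, glass-fiber filtration and scintillation counting. IC50 from log-logit regression.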

Mus musculus [4] = assay: Compound was tested for anticonvulsant activity against pentylenetetrazole-induced clonic seizures in mice on intraperitoneal administration; format: functional; conditions: ip; summary of the method: as §1
Mus musculus [5] = assay: Anticonvulsant activity against picrotoxin-induced clonic seizures in mice at 3.2 mg/kg sc; format: functional; conditions: route subcutaneous
Mus musculus [6] = assay: Compound was tested for anticonvulsant activity against bicuculline-induced clonic seizures in mice at 2.7 mg/kg sc; format: functional; conditions: route subcutaneous
Mus musculus [7] = assay: Compound was tested for anticonvulsant activity against pentylenetetrazole-induced clonic seizures in mice at 80 mg/kg sc; format: functional; conditions: route subcutaneous; summary of the method: as §1
Mus musculus [8] = species: Mus musculus; assay: Compound was tested for anticonvulsant activity against maximal electroshock-induced […] seizures in mice at 50mA, 200 ms; format: functional
Mus musculus [9] = assay: Compound was tested for anticonvulsant activity against pentylenetetrazole-induced clonic seizures in mice; conv = 'convulsant at 10 mg/kg'; format: functional, organism-based; parameters: dose 10 mg/kg; summary of the method: as §1

Row | SMILES | IC50 [1] [µM] | ED50 (Mus musculus [2]) [mg/kg] | other results
1 | CN(C)C(=O)Cn1c(Cc2ccc(Cl)cc2)nc2cccnc21 | > 10 | – | –
2 | O=C(Cn1c(-c2ccc(Cl)cc2)nc2cccnc21)N1CCCCC1 | 2.7 | 56.2 | –
3 | NC(=O)Cn1c(-c2cccc(Cl)c2)nc2cccnc21 | – | – | IC50 [3]: < 10 µM
4 | O=C(Cn1c(-c2ccc(Cl)cc2)nc2cccnc21)Nc1ccccn1 | 0.31 | 100 | –
5 | CN(C)C(=O)Cn1c(-c2ccc(Cl)cc2)nc2cc(Cl)cnc21 | > 10 | 56.2 | –
6 | NC(=O)Cn1c(-c2ccc(Cl)cc2)nc2ccc[n+]([O-])c21 | > 10 | 52.1 | –
7 | C[C@H](C(=O)N(C)C)n1c(-c2ccc(Cl)cc2)nc2cccnc21 | > 10 | 43.5 | –
8 | C[C@@H](C(=O)N(C)C)n1c(-c2ccc(Cl)cc2)nc2cccnc21 | > 10 | 31.6 | –
9 | CN(C)CCN(C)C(=O)Cn1c(-c2ccc(Cl)cc2)nc2cccnc21 | > 10 | 100 | –
10 | CCCNC(=O)Cn1c(-c2ccc(Cl)cc2)nc2cccnc21 | – | 37.5 | IC50 [3]: 1.26 µM
11 | CC(=O)N1CCN(C(=O)Cn2c(-c3ccc(Cl)cc3)nc3cccnc32)CC1 | 6.4 | – | ED50 (Mus musculus [4]): 100 mg/kg
12 | CN(C)C(=O)Cn1c(-c2ccc(Br)o2)nc2cccnc21 | 0.2 | 100 | –
13 | CCCN(CCC)C(=O)Cn1c(-c2ccc(Cl)cc2)nc2ncccc21 | > 10 | – | –
14 | CN(C)C(=O)Cn1c(-c2ccc(C(F)(F)F)cc2)nc2cccnc21 | – | 3.2 | IC50 [3]: 3.7 µM
15 | CN(C)C(=O)Cn1c(-c2ccc(Br)s2)nc2cccnc21 | 2.5 | – | ED50 (Mus musculus [4]): 100 mg/kg
16 | CN(C)C(=O)Cn1c(-c2ccc(Cl)cc2)nc2c(Cl)ccnc21 | > 10 | – | –
17 | CN(C)C(=O)Cn1c(-c2ccco2)nc2cccnc21 | > 10 | > 100 | –
18 | Cc1ccc(-c2nc3cccnc3n2CC(N)=O)cc1 | 4.5 | 50.5 | –

Row | SMILES | IC50 [1] [µM] | ED50 (Mus musculus [2]) [mg/kg] | other results
19 | O=C1NC(=O)C(c2ccccc2)(c2ccccc2)N1 [PHENYTOIN] | – | – | ED50 (Mus musculus [5]): > 100 mg/kg; ED50 (Mus musculus [6]): > 100 mg/kg; ED50 (Mus musculus [7]): > 300 mg/kg
20 | O=C(O)CNC(=O)Cn1c(-c2ccc(Cl)cc2)nc2cccnc21 | – | – | IC50 [3]: 7.1 µM
21 | NC(=O)Cn1c(-c2ccc(F)cc2)nc2cccnc21 | > 10 | – | –
22 | CCOC(=O)CCCNC(=O)Cn1c(-c2ccc(Cl)cc2)nc2cccnc21 | > 10 | 100 | –
23 | CCC1(c2ccccc2)C(=O)NC(=O)NC1=O [PHENOBARBITAL] | – | – | ED50 (Mus musculus [5]): 27.5 mg/kg; ED50 (Mus musculus [6]): 37.7 mg/kg; ED50 (Mus musculus [8]): 21.8 mg/kg; ED50 (Mus musculus [7]): 13.2 mg/kg
24 | O=C(Cn1c(-c2ccc(Cl)cc2)nc2cccnc21)Nc1cccnc1 | – | 100 | IC50 [3]: 0.23 µM
25 | O=C(Cn1c(-c2ccc(Cl)cc2)nc2cccnc21)Nc1ccccc1 | > 10 | – | –
26 | CCC1(C)CC(=O)NC1=O (centres undefined) [ETHOSUXIMIDE] | – | – | ED50 (Mus musculus [8]): > 1000 mg/kg; ED50 (Mus musculus [7]): 130 mg/kg
27 | CCCN(CCC)C(=O)Cn1c(-c2ccc(Cl)cc2)nc2ccccc21 | 2.7 | – | –
28 | CCCN(CCC)C(=O)Cn1c(-c2ccc(Cl)cc2)nc2cccnc21 | 0.38 | 11 | –
29 | CN(C)C(=O)Cn1c(-c2ccc(Br)cc2)nc2cccnc21 | – | 7 | IC50 [3]: 3 µM
30 | NC(=O)Cn1c(-c2ccc(Cl)cc2)nc2ncccc21 | > 10 | – | –
31 | CC(=O)NCCNC(=O)Cn1c(-c2ccc(Cl)cc2)nc2cccnc21 | 7.2 | – | –
32 | CN(C)C(=O)Cn1c(-c2ccc(Cl)cc2)nc2ccc(Cl)nc21 | 0.46 | 1.1 | –
33 | NC(=O)Cn1c(-c2ccc(C(F)(F)F)cc2)nc2cccnc21 | > 10 | 11.7 | –
34 | CN(C)C(=O)Cn1c(-c2ccc(Cl)cc2Cl)nc2cccnc21 | > 10 | – | ED50 (Mus musculus [9]): Convulsant
35 | CN(C)C(=O)Cn1c(-c2ccc(Cl)cc2)nc2ccncc21 | > 10 | – | –
36 | Cc1ccc2nc(-c3ccc(Cl)cc3)n(CC(=O)N(C)C)c2n1 | 0.88 | 2.5 | –
